# ChEMBL document CHEMBL1138753, “Synthesis and biological activity of analogues of the antimicrotubule agent N,beta,beta-trimethyl-L-phenylalanyl-N(1)-[(1S,2E)-3-carboxy-1-isopropylbut-2-enyl]- N(1),3-dimethyl-L-valinamide (HTI-286)” (J Med Chem, 2004)
# Key:
# Tubulin beta-1 chain [1] = target: T1, Tubulin beta-1 chain (Homo sapiens, UniProt Q9H4B7); test: Percent inhibition of tubulin polymerization at 0.3 uM concentration; type: functional
# LOX IMVI = test: Inhibitory concentration against Lox melanoma cells; type: functional, cell-based; conditions: Homo sapiens
# Outline: (§1)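 Cytotoxicity panel covered tumor lines differing in P-glycoprotein expression. Lox melanoma and KM20 have none; NCI-H1299, HCT-15 and S1 express it. Result is the average IC50 (nM) ± SEM.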
# [2] = Inhibitory concentration against S1 cells was evaluated; type: functional, cell-based; outline: as §1
# Tubulin beta-1 chain [3] = target: T1, Tubulin beta-1 chain; test: Binding affinity towards tubulin
# NCI-H1299 = test: Inhibitory concentration against NCI-H1299 cells was evaluated; type: functional, cell-based; conditions: Homo sapiens; outline: as §1
# KB [4] = test: Concentration required to inhibit tumor cell growth in KB-8-5 cells; type: functional, cell-based, Homo sapiens; conditions: Homo sapiens, KB
# Outline: (§2)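 Cytotoxicity was measured in paclitaxel-sensitive KB-3-1 cells and in KB-8-5 and KB-V1 cells, which express moderate and high P-glycoprotein respectively. Result is the average IC50 (nM) ± SEM; SEM is omitted where it is below 10% of the average.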
# Mus musculus [5] = test: Minimum effective dose was evaluated in lox melanoma human tumor graft model in athymic mice when administered intravenously; conditions: iv, read-out: MED
# [6] = Concentration required to inhibit tumor cell growth in KB-3-1 cells; type: functional, cell-based, Homo sapiens; conditions: Homo sapiens, KB 3-1; outline: as §2
# KB [7] = test: Concentration required to inhibit tumor cell growth in KB-V1 cells; type: functional, cell-based; conditions: Homo sapiens; outline: as §2
# HCT-15 = test: Inhibitory concentration against HCT-15 cells was evaluated; type: functional, cell-based; conditions: Homo sapiens; outline: as §1
# Mus musculus [8] = test: Minimum tolerated dose was evaluated in lox melanoma human tumor graft model in athymic mice when administered intravenously
# [9] = Inhibitory concentration against KM20 cells was evaluated; type: functional, cell-based, Homo sapiens; outline: as §1
# Tubulin beta-1 chain [10] = target: T1, Tubulin beta-1 chain; test: Binding affinity towards tubulin; e = no evidence for binding
# KB 3-1 = test: Inhibitory concentration against KB-3-1 cells was evaluated; type: functional, cell-based; conditions: Homo sapiens
# Outline: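 Cytotoxicity was measured in paclitaxel-sensitive KB-3-1 human carcinoma cells. The value is the average IC50 in nM ± SEM; where no SEM is given, it is under 10% of the average.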
# Tubulin beta-1 chain [11] = target: T1, Tubulin beta-1 chain; test: Binding affinity towards tubulin; d = weak binding
# T1 sequence (Q9H4B7 whole entry): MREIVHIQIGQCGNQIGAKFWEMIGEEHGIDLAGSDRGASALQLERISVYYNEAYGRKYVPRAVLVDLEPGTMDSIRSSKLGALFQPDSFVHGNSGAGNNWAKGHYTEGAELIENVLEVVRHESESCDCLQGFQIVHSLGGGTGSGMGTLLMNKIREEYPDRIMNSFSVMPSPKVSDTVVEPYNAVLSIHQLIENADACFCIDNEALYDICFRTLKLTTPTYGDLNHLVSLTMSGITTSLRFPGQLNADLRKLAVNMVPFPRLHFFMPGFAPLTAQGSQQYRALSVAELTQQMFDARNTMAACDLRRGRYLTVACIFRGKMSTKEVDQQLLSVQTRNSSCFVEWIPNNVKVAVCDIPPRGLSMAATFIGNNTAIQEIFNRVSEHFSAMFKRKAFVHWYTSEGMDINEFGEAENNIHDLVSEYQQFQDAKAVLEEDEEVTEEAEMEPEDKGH
IC50 (KB 3-1),Kd (Tubulin beta-1 chain [11]),Compound,inhibition (Tubulin beta-1 chain [1]),IC50 (LOX IMVI),IC50 [2],Kd (Tubulin beta-1 chain [3]),IC50 (NCI-H1299),IC50 (KB [4]),minimal effective dose (Mus musculus [5]),IC50 [6],IC50 (KB [7]),IC50 (HCT-15),MTD (Mus musculus [8]),IC50 [9],Kd (Tubulin beta-1 chain [10])
–,–,CN[C@H](C(=O)N[C@H](C(=O)N(C)[C@H](/C=C(\C)C(=O)O)C(C)C)C(C)(C)C)C(C)(C)c1ccc(OC)cc1,91%,1.1 nM,7.3 nM,700 nM,10 nM,4.1 nM,0.1 mg/kg,1.4 nM,143 nM,6.9 nM,1.6 mg/kg,–,–
–,–,CCOC(=O)/C(C)=C/[C@H](C(C)C)N(C)C(=O)[C@@H](NC(=O)[C@@H](NC)C(C)(C)c1ccccc1)C(C)(C)C,97%,13.9 nM,–,4000 nM,100 nM,499 nM,0.4 mg/kg,34 nM,1870 nM,575 nM,–,–,–
–,–,CN[C@H](C(=O)N[C@H](C(=O)N(C)[C@H](/C=C(\C)C(=O)N1CCOCC1)C(C)C)C(C)(C)C)C(C)(C)c1ccccc1,69%,–,–,–,–,75 nM,3 mg/kg,42 nM,1190 nM,–,–,–,–
–,–,CC/C(=C\[C@H](C(C)C)N(C)C(=O)[C@@H](NC(=O)[C@@H](NC)C(C)(C)c1ccccc1)C(C)(C)C)C(=O)O,83%,6.3 nM,–,–,19.3 nM,14 nM,2 mg/kg,5.4 nM,513 nM,20.8 nM,–,6.6 nM,–
–,–,C/C(=C\[C@H](C(C)C)N(C)C(=O)[C@@H](NC(=O)[C@@H](C)C(C)(C)c1ccccc1)C(C)(C)C)C(=O)O,94%,1380 nM,–,–,1070 nM,639 nM,–,561 nM,> 3000 nM,1200 nM,–,–,No evidence for binding
–,–,CNC(=O)/C(C)=C/[C@H](C(C)C)N(C)C(=O)[C@@H](NC(=O)[C@@H](NC)C(C)(C)c1ccccc1)C(C)(C)C,78%,–,657 nM,–,90 nM,129 nM,–,68 nM,1590 nM,25.5 nM,–,–,–
–,–,C/C(=C\[C@H](C(C)C)N(C)C(=O)[C@@H](NC(=O)[C@@H](N(C)C)C(C)(C)c1ccccc1)C(C)(C)C)C(=O)O,93%,–,–,–,–,3.7 nM,1 mg/kg,1.6 nM,116 nM,–,–,–,–
3.9 nM,–,CC(=O)O[C@H]1C(=O)[C@@]2(C)[C@H]([C@H](OC(=O)c3ccccc3)[C@]3(O)C[C@H](OC(=O)[C@H](O)[C@@H](NC(=O)c4ccccc4)c4ccccc4)C(C)=C1C3(C)C)[C@]1(OC(C)=O)CO[C@@H]1C[C@@H]2O [PACLITAXEL],–,17.3 nM,92 nM,–,37.7 nM,–,–,–,–,438 nM,–,8.9 nM,–
–,Weak binding,"CN[C@@H](C(=O)N[C@H](C(=O)N(C)[C@H](/C=C(\C)C(=O)O)C(C)C)C(C)(C)C)C(C)(C)c1ccccc1 (single isomer, unassigned)",91%,37 nM,–,–,79 nM,39 nM,–,28 nM,879 nM,58 nM,–,–,–
–,–,CN[C@H](C(=O)N[C@H](C(=O)N[C@H](/C=C(\C)C(=O)O)C(C)C)C(C)(C)C)C(C)(C)c1ccccc1,79%,23 nM,–,–,54 nM,130 nM,–,43 nM,> 3000 nM,204 nM,–,–,–
–,–,CN[C@H](C(=O)N[C@H](C(=O)N(C)[C@H](/C=C(\C)C(=O)O)C(C)C)C(C)(C)C)C(C)(C)C1CCCCC1,93%,–,–,1200 nM,–,5.7 nM,1 mg/kg,3.9 nM,155 nM,–,–,–,–
–,–,CCCC[C@@H](/C=C(\C)C(=O)O)N(C)C(=O)[C@@H](NC(=O)[C@@H](NC)C(C)(C)c1ccccc1)C(C)(C)C,52%,–,–,–,268 nM,78 nM,–,36 nM,> 3000 nM,–,–,53 nM,–
–,–,CN[C@H](C(=O)N[C@H](C(=O)N(C)[C@H](/C=C(\C)C(=O)O)C(C)C)C(C)C)C(C)(C)c1ccccc1,78%,–,–,–,–,11 nM,0.7 mg/kg,5.2 nM,288 nM,–,>3 mg/kg,–,–
–,–,C/C(=C\[C@H](C(C)C)N(C)C(=O)[C@@H](NC(=O)[C@@H](N(C)CCO)C(C)(C)c1ccccc1)C(C)(C)C)C(=O)O,72%,–,–,1000 nM,–,62 nM,–,45 nM,> 3000 nM,–,–,–,–
–,–,CN[C@H](C(=O)N[C@H](C(=O)N(C)[C@H](/C=C(\C)C(=O)O)C(C)C)C(C)(C)SC)C(C)(C)c1ccccc1,76%,3 nM,–,700 nM,15.8 nM,7.1 nM,0.5 mg/kg,2.7 nM,303 nM,18.6 nM,–,6 nM,–
–,–,CN[C@H](C(=O)N[C@H](C(=O)N(C)[C@H](C[C@@H](C)C(=O)O)C(C)C)C(C)(C)C)C(C)(C)c1ccccc1,99%,–,–,4000 nM,–,19.1 nM,–,8.5 nM,1320 nM,–,–,–,–
–,–,"CN[C@H](C(=O)N[C@H](C(=O)N(C)[C@@H](/C=C(\C)C(=O)O)C(C)C)C(C)(C)C)C(C)(C)c1ccccc1 (single isomer, unassigned)",0%,–,–,–,–,1650 nM,–,605 nM,> 3000 nM,–,–,–,–
–,–,CN[C@H](C(=O)N[C@H](C(=O)N(C)[C@H](/C=C(\C)C(=O)O)C(C)C)C(C)(C)C)[C@@H](C)c1ccccc1,84%,–,–,–,–,414 nM,–,207 nM,> 3000 nM,–,–,–,–
–,–,C/C(=C\[C@H](C(C)C)N(C)C(=O)[C@@H](NC(=O)[C@@H](NCc1ccccc1)C(C)(C)c1ccccc1)C(C)(C)C)C(=O)O,55%,–,–,–,–,1880 nM,–,1790 nM,> 3000 nM,–,–,–,–
–,–,CN[C@H](C(=O)N[C@H](C(=O)N(C)[C@H](/C=C(\C)C(=O)N1CCN(Cc2ccccc2)CC1)C(C)C)C(C)(C)C)C(C)(C)c1ccccc1,29%,–,–,–,–,22 nM,–,15 nM,366 nM,–,–,–,–
–,–,C/C(=C\[C@H](C(C)C)N(C)C(=O)[C@@H](NC(=O)[C@H](C(C)(C)c1ccccc1)S(C)(=O)=O)C(C)(C)C)C(=O)O,80%,–,–,–,–,2110 nM,–,1750 nM,> 3000 nM,–,–,–,–
–,–,CN[C@H](C(=O)N[C@H](C(=O)N(C)[C@H](/C=C(\C)C(=O)N1CCN(C)CC1)C(C)C)C(C)(C)C)C(C)(C)c1ccccc1,69%,–,–,–,–,60 nM,3 mg/kg,33 nM,2330 nM,–,15 mg/kg,–,–
–,–,CCN(C(=O)[C@@H](NC(=O)[C@@H](NC)C(C)(C)c1ccccc1)C(C)(C)C)[C@H](/C=C(\C)C(=O)O)C(C)C,11%,–,–,–,–,197 nM,–,109 nM,> 3000 nM,–,–,–,–
–,–,CN[C@H](C(=O)N[C@H](C(=O)N(C)[C@H](/C=C(\C)C(=O)O)C(C)C)C(C)(C)C)C(C)(C)c1ccccc1 [TALTOBULIN],88%,1.4 nM,3.7 nM,260 nM,6.8 nM,–,0.2 mg/kg,–,77.4 nM,4.2 nM,1.6 mg/kg,1.8 nM,–
–,–,CN[C@H](C(=O)N[C@H](C(=O)N(C)[C@H](/C=C(\C)C(=O)O)C(C)C)C(C)(C)C)[C@H](C)c1ccccc1,77%,–,–,–,–,584 nM,–,438 nM,> 3000 nM,–,–,–,–
